From ChEMBL document CHEMBL3091355, “Designing and synthesis of novel antimicrobial heterocyclic analogs of fatty acids” (2013)
≈ marks a conversion by molar mass, not a printed value.

Columns and labels:
Type in all cases: functional
Nakaseomyces glabratus [1] = assay: Antifungal activity against Candida glabrata after 20 hrs by agar dilution method
Candida parapsilosis [2] = assay: Fungicidal activity against Candida parapsilosis clinical isolate by micro dilution method; conditions: Lodderomyces parapsilosis
Candida tropicalis [3] = assay: Fungicidal activity against Candida tropicalis clinical isolate by micro dilution method
Candida albicans [4] = assay: Fungicidal activity against Candida albicans clinical isolate by micro dilution method
Candida tropicalis [5] = assay: Antifungal activity against fluconazole, itraconazole-resistant Candida tropicalis clinical isolate after 20 hrs by agar dilution method
Procedure, shortened: (§1)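 Clinical Candida isolates purified and subcultured on SC, SCC and PDA media before testing. Compounds were dissolved in DMSO as a stock, then diluted into solid PDA medium to final concentrations of 0.0312 to 256.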

Candida albicans [6] = assay: Antifungal activity against fluconazole, itraconazole-resistant Candida albicans clinical isolate after 20 hrs by agar dilution method; procedure, shortened: as §1
Candida parapsilosis [7] = assay: Antifungal activity against Candida parapsilosis clinical isolate after 20 hrs by agar dilution method; conditions: Lodderomyces parapsilosis
Candida tropicalis [8] = assay: Antifungal activity against Candida tropicalis clinical isolate after 20 hrs by agar dilution method
Candida albicans [9] = assay: Antifungal activity against Candida albicans clinical isolate after 20 hrs by agar dilution method
Candida dubliniensis [10] = assay: Fungicidal activity against Candida dubliniensis by micro dilution method
Pichia kudriavzevii [11] = assay: Fungicidal activity against Candida krusei by micro dilution method
Candida parapsilosis [12] = assay: Fungicidal activity against Candida parapsilosis by micro dilution method; conditions: Lodderomyces parapsilosis
Nakaseomyces glabratus [13] = assay: Fungicidal activity against Candida glabrata by micro dilution method
Candida tropicalis [14] = assay: Fungicidal activity against Candida tropicalis by micro dilution method
Candida albicans [15] = assay: Fungicidal activity against Candida albicans by micro dilution method
Candida dubliniensis [16] = assay: Antifungal activity against Candida dubliniensis after 20 hrs by agar dilution method
Pichia kudriavzevii [17] = assay: Antifungal activity against Candida krusei after 20 hrs by agar dilution method
Candida parapsilosis [18] = assay: Antifungal activity against Candida parapsilosis after 20 hrs by agar dilution method; conditions: Lodderomyces parapsilosis
Candida tropicalis [19] = assay: Antifungal activity against Candida tropicalis after 20 hrs by agar dilution method
Candida albicans [20] = assay: Antifungal activity against Candida albicans after 20 hrs by agar dilution method; procedure, shortened: as §1
Escherichia coli [21] = assay: Bactericidal activity against Escherichia coli ATCC 25922 after 18 to 24 hrs; conditions: read-out: MBC99.9
Procedure, shortened: (§2)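 MBC taken as the lowest concentration that killed the bacteria completely.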

Klebsiella pneumoniae [22] = assay: Bactericidal activity against Klebsiella pneumoniae clinical isolate after 18 to 24 hrs; conditions: read-out: MBC99.9
Pseudomonas aeruginosa [23] = assay: Bactericidal activity against Pseudomonas aeruginosa ATCC 27853 after 18 to 24 hrs; conditions: read-out: MBC99.9; procedure, shortened: as §2
Staphylococcus aureus [24] = assay: Bactericidal activity against Staphylococcus aureus after 18 to 24 hrs; conditions: read-out: MBC99.9; procedure, shortened: as §2
Streptococcus pyogenes [25] = assay: Bactericidal activity against Streptococcus pyogenes clinical isolate after 18 to 24 hrs; conditions: read-out: MBC99.9
Escherichia coli [26] = assay: Antibacterial activity against Escherichia coli ATCC 25922 after 24 hrs by broth micro dilution method; conditions: ATCC 25922, 24 h
Procedure, shortened: (§3)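 MIC by broth microdilution; growth read visually and spectrophotometrically. MIC taken as the lowest concentration giving complete inhibition of bacterial growth.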

Klebsiella pneumoniae [27] = assay: Antibacterial activity against Klebsiella pneumoniae clinical isolate after 24 hrs by broth micro dilution method
Pseudomonas aeruginosa [28] = assay: Antibacterial activity against Pseudomonas aeruginosa ATCC 27853 after 24 hrs by broth micro dilution method; conditions: ATCC 27853, 24 h; procedure, shortened: as §3
Staphylococcus aureus [29] = assay: Antibacterial activity against Staphylococcus aureus after 24 hrs by broth micro dilution method; procedure, shortened: as §3
Streptococcus pyogenes [30] = assay: Antibacterial activity against Streptococcus pyogenes clinical isolate after 24 hrs by broth micro dilution method
Escherichia coli [31] = assay: Antibacterial activity against Escherichia coli ATCC 25922 after 24 hrs by disc diffusion method
Procedure, shortened: (§4)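 Disk diffusion on agar; activity measured as the halo zone of inhibition around the disk.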

Klebsiella pneumoniae [32] = assay: Antibacterial activity against Klebsiella pneumoniae clinical isolate after 24 hrs by disc diffusion method
Pseudomonas aeruginosa [33] = assay: Antibacterial activity against Pseudomonas aeruginosa ATCC 27853 after 24 hrs by disc diffusion method; procedure, shortened: as §4
Staphylococcus aureus [34] = assay: Antibacterial activity against Staphylococcus aureus after 24 hrs by disc diffusion method; procedure, shortened: as §4
Streptococcus pyogenes [35] = assay: Antibacterial activity against Streptococcus pyogenes clinical isolate after 24 hrs by disc diffusion method
Candida albicans [36] = assay: Fungicidal activity against fluconazole, itraconazole-resistant Candida albicans clinical isolate by micro dilution method
Candida tropicalis [37] = assay: Fungicidal activity against fluconazole, itraconazole-resistant Candida tropicalis clinical isolate by micro dilution method

Row | SMILES | MIC90 (Nakaseomyces glabratus [1]) [µg/mL] | MFC (Candida parapsilosis [2]) [µg/mL] | MFC (Candida tropicalis [3]) [µg/mL] | MFC (Candida albicans [4]) [µg/mL] | MIC90 (Candida parapsilosis [7]) [µg/mL] | MIC90 (Candida tropicalis [8]) [µg/mL] | MIC90 (Candida albicans [9]) [µg/mL] | MFC (Candida dubliniensis [10]) [µg/mL] | MFC (Pichia kudriavzevii [11]) [µg/mL] | MFC (Candida parapsilosis [12]) [µg/mL] | MFC (Nakaseomyces glabratus [13]) [µg/mL] | MFC (Candida tropicalis [14]) [µg/mL] | MFC (Candida albicans [15]) [µg/mL] | MIC90 (Candida dubliniensis [16]) [µg/mL] | MIC90 (Pichia kudriavzevii [17]) [µg/mL] | MIC90 (Candida parapsilosis [18]) [µg/mL] | MIC90 (Candida tropicalis [19]) [µg/mL] | MIC90 (Candida albicans [20]) [µg/mL] | MBC (Escherichia coli [21]) [µg/mL] | MBC (Klebsiella pneumoniae [22]) [µg/mL] | also measured
1 | CCCCCC1C(CCC)=NOC1CC[C@H](O)CCCCCCCC(=O)OC (stereo not given in full) | 64 (≈ 161 µM) | > 256 | > 128 | 256 (≈ 644 µM) | 128 (≈ 322 µM) | 64 (≈ 161 µM) | 64 (≈ 161 µM) | > 256 | > 256 | > 256 | 128 (≈ 322 µM) | > 256 | > 256 | 128 (≈ 322 µM) | 128 (≈ 322 µM) | 32 (≈ 80.5 µM) | 128 (≈ 322 µM) | 128 (≈ 322 µM) | 100 (≈ 252 µM) | 100 (≈ 252 µM) | MIC90 (Candida tropicalis [5]): > 256 µg/mL; MIC90 (Candida albicans [6]): > 256 µg/mL; MBC (Pseudomonas aeruginosa [23]): 100 µg/mL (≈ 252 µM); MBC (Staphylococcus aureus [24]): 100 µg/mL (≈ 252 µM); MBC (Streptococcus pyogenes [25]): 50 µg/mL (≈ 126 µM); MIC (Escherichia coli [26]): 25 µg/mL (≈ 62.9 µM); MIC (Klebsiella pneumoniae [27]): 25 µg/mL (≈ 62.9 µM); MIC (Pseudomonas aeruginosa [28]): 50 µg/mL (≈ 126 µM); MIC (Staphylococcus aureus [29]): 25 µg/mL (≈ 62.9 µM); MIC (Streptococcus pyogenes [30]): 25 µg/mL (≈ 62.9 µM); diameter of the inhibition zone (DIZ) (Escherichia coli [31]): 26.5 mm; diameter of the inhibition zone (DIZ) (Klebsiella pneumoniae [32]): 18.9 mm; diameter of the inhibition zone (DIZ) (Pseudomonas aeruginosa [33]): 31.8 mm; diameter of the inhibition zone (DIZ) (Staphylococcus aureus [34]): 20.8 mm; diameter of the inhibition zone (DIZ) (Streptococcus pyogenes [35]): 22.4 mm
2 | CCCCCC[C@@H](O)CC1C(CCC)=NOC1CCCCCCCC(=O)OC (stereo not given in full) | 32 (≈ 80.5 µM) | > 256 | 256 (≈ 644 µM) | 256 (≈ 644 µM) | 128 (≈ 322 µM) | 64 (≈ 161 µM) | 32 (≈ 80.5 µM) | 256 (≈ 644 µM) | 128 (≈ 322 µM) | 128 (≈ 322 µM) | 256 (≈ 644 µM) | > 256 | 256 (≈ 644 µM) | 32 (≈ 80.5 µM) | 64 (≈ 161 µM) | 32 (≈ 80.5 µM) | 64 (≈ 161 µM) | 128 (≈ 322 µM) | 50 (≈ 126 µM) | 100 (≈ 252 µM) | MFC (Candida albicans [36]): > 256 µg/mL; MIC90 (Candida tropicalis [5]): > 256 µg/mL; MIC90 (Candida albicans [6]): 128 µg/mL (≈ 322 µM); MBC (Pseudomonas aeruginosa [23]): 50 µg/mL (≈ 126 µM); MBC (Staphylococcus aureus [24]): 50 µg/mL (≈ 126 µM); MBC (Streptococcus pyogenes [25]): 50 µg/mL (≈ 126 µM); MIC (Escherichia coli [26]): 25 µg/mL (≈ 62.9 µM); MIC (Klebsiella pneumoniae [27]): 25 µg/mL (≈ 62.9 µM); MIC (Pseudomonas aeruginosa [28]): 25 µg/mL (≈ 62.9 µM); MIC (Staphylococcus aureus [29]): 25 µg/mL (≈ 62.9 µM); MIC (Streptococcus pyogenes [30]): 25 µg/mL (≈ 62.9 µM); diameter of the inhibition zone (DIZ) (Escherichia coli [31]): 27.6 mm; diameter of the inhibition zone (DIZ) (Klebsiella pneumoniae [32]): 19.2 mm; diameter of the inhibition zone (DIZ) (Pseudomonas aeruginosa [33]): 32.5 mm; diameter of the inhibition zone (DIZ) (Staphylococcus aureus [34]): 22.6 mm; diameter of the inhibition zone (DIZ) (Streptococcus pyogenes [35]): 23.2 mm
3 | CCCc1cc(CCCCCCCCC(=O)O)on1 | 128 (≈ 479 µM) | > 256 | > 256 | > 256 | 256 (≈ 957 µM) | 128 (≈ 479 µM) | > 256 | 256 (≈ 957 µM) | > 256 | > 256 | > 256 | > 256 | > 256 | 128 (≈ 479 µM) | > 256 | 128 (≈ 479 µM) | > 256 | > 256 | 100 (≈ 374 µM) | > 100 | MBC (Pseudomonas aeruginosa [23]): > 100 µg/mL; MBC (Staphylococcus aureus [24]): 100 µg/mL (≈ 374 µM); MBC (Streptococcus pyogenes [25]): 100 µg/mL (≈ 374 µM); MIC (Escherichia coli [26]): 50 µg/mL (≈ 187 µM); MIC (Klebsiella pneumoniae [27]): 50 µg/mL (≈ 187 µM); MIC (Pseudomonas aeruginosa [28]): 100 µg/mL (≈ 374 µM); MIC (Staphylococcus aureus [29]): 50 µg/mL (≈ 187 µM); MIC (Streptococcus pyogenes [30]): 50 µg/mL (≈ 187 µM); diameter of the inhibition zone (DIZ) (Escherichia coli [31]): 25.7 mm; diameter of the inhibition zone (DIZ) (Klebsiella pneumoniae [32]): 18.3 mm; diameter of the inhibition zone (DIZ) (Pseudomonas aeruginosa [33]): 31.2 mm; diameter of the inhibition zone (DIZ) (Staphylococcus aureus [34]): 19.2 mm; diameter of the inhibition zone (DIZ) (Streptococcus pyogenes [35]): 21.6 mm
4 | CCCCCCCCC1C(CCC)=NOC1CCCCCCCC(=O)OC (stereo not given) | 128 (≈ 335 µM) | > 256 | > 256 | > 256 | 128 (≈ 335 µM) | 128 (≈ 335 µM) | 128 (≈ 335 µM) | > 256 | > 256 | > 256 | > 256 | > 256 | 256 (≈ 671 µM) | 128 (≈ 335 µM) | > 256 | > 256 | 128 (≈ 335 µM) | 128 (≈ 335 µM) | 50 (≈ 131 µM) | 100 (≈ 262 µM) | MFC (Candida tropicalis [37]): 128 µg/mL (≈ 335 µM); MIC90 (Candida tropicalis [5]): > 256 µg/mL; MIC90 (Candida albicans [6]): > 256 µg/mL; MBC (Pseudomonas aeruginosa [23]): 50 µg/mL (≈ 131 µM); MBC (Staphylococcus aureus [24]): 100 µg/mL (≈ 262 µM); MBC (Streptococcus pyogenes [25]): 50 µg/mL (≈ 131 µM); MIC (Escherichia coli [26]): 25 µg/mL (≈ 65.5 µM); MIC (Klebsiella pneumoniae [27]): 25 µg/mL (≈ 65.5 µM); MIC (Pseudomonas aeruginosa [28]): 25 µg/mL (≈ 65.5 µM); MIC (Staphylococcus aureus [29]): 25 µg/mL (≈ 65.5 µM); MIC (Streptococcus pyogenes [30]): 25 µg/mL (≈ 65.5 µM); diameter of the inhibition zone (DIZ) (Escherichia coli [31]): 26.7 mm; diameter of the inhibition zone (DIZ) (Klebsiella pneumoniae [32]): 18.5 mm; diameter of the inhibition zone (DIZ) (Pseudomonas aeruginosa [33]): 31.3 mm; diameter of the inhibition zone (DIZ) (Staphylococcus aureus [34]): 21.6 mm; diameter of the inhibition zone (DIZ) (Streptococcus pyogenes [35]): 22.3 mm
